Data taken from ChEMBL document CHEMBL4229342, “Synthesis of novel proxyphylline derivatives with dual Anti-Candida albicans and anticancer activity” (Eur J Med Chem, 2018).

Columns and labels:
Type in all cases: functional
[1] = tested on: CCRF-CEM; test: Antiproliferative activity against human CCRF-CEM cells assessed as cell viability at 25 uM after 72 hrs by MTT assay; details: read-out: Activity
Summary of the method: (§1)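 MTT viability assay in CCRF-CEM and MCF-7 cells after 72 h exposure at 25, 50, 100 and 200 µM. Results are relative to control cells without inhibitor in 0.5% DMSO. Done in triplicate; values are means ± SD of three independent experiments.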

[2] = tested on: CCRF-CEM; test: Antiproliferative activity against human CCRF-CEM cells assessed as cell viability at 50 uM after 72 hrs by MTT assay; details: read-out: Activity; summary of the method: as §1
[3] = tested on: CCRF-CEM; test: Antiproliferative activity against human CCRF-CEM cells assessed as cell viability at 100 uM after 72 hrs by MTT assay; details: read-out: Activity; summary of the method: as §1
[4] = tested on: CCRF-CEM; test: Antiproliferative activity against human CCRF-CEM cells assessed as cell viability at 200 uM after 72 hrs by MTT assay; details: read-out: Activity; summary of the method: as §1
[5] = tested on: MCF7; test: Antiproliferative activity against human MCF7 cells assessed as cell viability at 25 uM after 72 hrs by MTT assay; details: MCF7, 72 h, read-out: Activity; summary of the method: as §1
[6] = tested on: MCF7; test: Antiproliferative activity against human MCF7 cells assessed as cell viability at 50 uM after 72 hrs by MTT assay; details: MCF7, 72 h, read-out: Activity; summary of the method: as §1
[7] = tested on: MCF7; test: Antiproliferative activity against human MCF7 cells assessed as cell viability at 100 uM after 72 hrs by MTT assay; details: MCF7, 72 h, read-out: Activity; summary of the method: as §1
[8] = tested on: MCF7; test: Antiproliferative activity against human MCF7 cells assessed as cell viability at 200 uM after 72 hrs by MTT assay; details: MCF7, 72 h, read-out: Activity; summary of the method: as §1
[9] = tested on: Candida albicans; test: Growth inhibition of Candida albicans ATCC 90028 at 16 ug/ml incubated for 18 hrs at 35 degC by broth microdilution method relative to control; details: ATCC 90028, 18 h, read-out: GI
[10] = tested on: Candida albicans; test: Growth inhibition of Candida albicans ATCC 90028 at 16 ug/ml incubated for 48 hrs at 35 degC by broth microdilution method relative to control; details: ATCC 90028, 48 h, read-out: GI
[11] = tested on: Candida albicans; test: Growth inhibition of Candida albicans ATCC 90028 at 8 ug/ml incubated for 18 hrs at 35 degC by broth microdilution method relative to control; details: ATCC 90028, 18 h, read-out: GI
[12] = tested on: Candida albicans; test: Growth inhibition of Candida albicans ATCC 90028 at 8 ug/ml incubated for 48 hrs at 35 degC by broth microdilution method relative to control; details: ATCC 90028, 48 h, read-out: GI
[13] = tested on: Candida albicans; test: Growth inhibition of Candida albicans ATCC 90028 at 4 ug/ml incubated for 18 hrs at 35 degC by broth microdilution method relative to control; details: ATCC 90028, 18 h, read-out: GI
[14] = tested on: Candida albicans; test: Growth inhibition of Candida albicans ATCC 90028 at 8 ug/ml incubated for 4 hrs at 35 degC by broth microdilution method relative to control; details: ATCC 90028, 4 h, read-out: GI
[15] = tested on: Candida albicans; test: Growth inhibition of Candida albicans ATCC 90028 at 2 ug/ml incubated for 18 hrs at 35 degC by broth microdilution method relative to control; details: ATCC 90028, 18 h, read-out: GI
[16] = tested on: Candida albicans; test: Growth inhibition of Candida albicans ATCC 90028 at 2 ug/ml incubated for 4 hrs at 35 degC by broth microdilution method relative to control; details: ATCC 90028, 4 h, read-out: GI
[17] = tested on: Candida albicans; test: Growth inhibition of Candida albicans ATCC 90028 at 1 ug/ml incubated for 18 hrs at 35 degC by broth microdilution method relative to control; details: ATCC 90028, 18 h, read-out: GI
[18] = tested on: Candida albicans; test: Growth inhibition of Candida albicans ATCC 90028 at 1 ug/ml incubated for 4 hrs at 35 degC by broth microdilution method relative to control; details: ATCC 90028, 4 h, read-out: GI
[19] = tested on: Candida albicans; test: Growth inhibition of Candida albicans ATCC 90028 at 0.5 ug/ml incubated for 18 hrs at 35 degC by broth microdilution method relative to control; details: ATCC 90028, 18 h, read-out: GI
[20] = tested on: Candida albicans; test: Growth inhibition of Candida albicans ATCC 90028 at 0.5 ug/ml incubated for 4 hrs at 35 degC by broth microdilution method relative to control; details: ATCC 90028, 4 h, read-out: GI
[21] = tested on: Candida albicans; test: Growth inhibition of Candida albicans ATCC 90028 at 0.25 ug/ml incubated for 18 hrs at 35 degC by broth microdilution method relative to control; details: ATCC 90028, 18 h, read-out: GI
[22] = tested on: Candida albicans; test: Growth inhibition of Candida albicans ATCC 90028 at 0.25 ug/ml incubated for 4 hrs at 35 degC by broth microdilution method relative to control; details: ATCC 90028, 4 h, read-out: GI
[23] = tested on: Candida albicans; test: Growth inhibition of Candida albicans ATCC 90028 at 0.125 ug/ml incubated for 18 hrs at 35 degC by broth microdilution method relative to control; details: ATCC 90028, 18 h, read-out: GI
[24] = tested on: Candida albicans; test: Growth inhibition of Candida albicans ATCC 90028 at 0.125 ug/ml incubated for 4 hrs at 35 degC by broth microdilution method relative to control; details: ATCC 90028, 4 h, read-out: GI
[25] = tested on: Candida albicans; test: Growth inhibition of Candida albicans ATCC 90028 at 0.0625 ug/ml incubated for 18 hrs at 35 degC by broth microdilution method relative to control; details: ATCC 90028, 18 h, read-out: GI
[26] = tested on: Candida albicans; test: Growth inhibition of Candida albicans ATCC 90028 at 0.0625 ug/ml incubated for 4 hrs at 35 degC by broth microdilution method relative to control; details: ATCC 90028, 4 h, read-out: GI
[27] = tested on: Candida albicans; test: Growth inhibition of Candida albicans ATCC 90028 at 0.0313 ug/ml incubated for 18 hrs at 35 degC by broth microdilution method relative to control; details: ATCC 90028, 18 h, read-out: GI
[28] = tested on: Candida albicans; test: Growth inhibition of Candida albicans ATCC 90028 at 0.0313 ug/ml incubated for 4 hrs at 35 degC by broth microdilution method relative to control; details: ATCC 90028, 4 h, read-out: GI
[29] = tested on: Candida albicans; test: Fungicidal activity against Candida albicans ATCC 90028 assessed as log reduction in cell viability at 16 ug/ml after 48 hrs at 35 degC
Summary of the method: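 MFC assay on C. albicans ATCC 90028 following M27-A3, at the molar equivalent of 16 µg/mL. CFU of treated cells were compared with CFU of the untreated inoculum. Activity is given as lg R = lg CFU/mL control − lg CFU/mL treated, and lg R ≥3 was defined as fungicidal. Values are means of two independent experiments.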

Row | Compound | viability at 25 µM [1] [%] | viability at 50 µM [2] [%] | viability at 100 µM [3] [%] | viability at 200 µM [4] [%] | viability at 25 µM [5] [%] | viability at 50 µM [6] [%] | viability at 100 µM [7] [%] | viability at 200 µM [8] [%] | inhibition of growth at 16 µg/mL [9] [%] | inhibition of growth at 16 µg/mL [10] [%] | inhibition of growth at 8 µg/mL [11] [%] | inhibition of growth at 8 µg/mL [12] [%] | inhibition of growth at 4 µg/mL [13] [%] | inhibition of growth at 8 µg/mL [14] [%] | inhibition of growth at 2 µg/mL [15] [%] | inhibition of growth at 2 µg/mL [16] [%] | inhibition of growth at 1 µg/mL [17] [%] | inhibition of growth at 1 µg/mL [18] [%] | inhibition of growth at 0.5 µg/mL [19] [%] | inhibition of growth at 0.5 µg/mL [20] [%] | further results
1 | CC(Cn1cnc2c1c(=O)n(C)c(=O)n2C)OC(=O)C(c1ccccc1)c1ccccc1 (configuration not stated) | 84.8 | 33.1 | 30.5 | 2.5 | 89.5 | 75.2 | 67.3 | 43.5 | 99.9 | 99.1 | 99.9 | 99.1 | 100 | 99.2 | 99.8 | 99.2 | 99.6 | 99.4 | 99.6 | 99.1 | inhibition of growth at 0.25 µg/mL [21]: 99.3%; inhibition of growth at 0.25 µg/mL [22]: 99.1%; inhibition of growth at 0.125 µg/mL [23]: 100%; inhibition of growth at 0.125 µg/mL [24]: 99.8%; inhibition of growth at 0.0625 µg/mL [25]: 100%; inhibition of growth at 0.0625 µg/mL [26]: 99.3%; inhibition of growth at 0.0313 µg/mL [27]: 100%; inhibition of growth at 0.0313 µg/mL [28]: 99.9%; log(activity) [29]: 0.1
2 | CC(Cn1cnc2c1c(=O)n(C)c(=O)n2C)OC(=O)CC(=O)c1ccc(F)cc1 (configuration not stated) | 83.5 | 51.1 | 43.8 | 20.1 | 88.5 | 77.9 | 83.8 | 76.8 | 100 | 99.7 | 99.8 | 99.3 | 100 | 99.4 | 100 | 99.3 | 100 | 100 | 99.7 | 99.3 | inhibition of growth at 0.25 µg/mL [21]: 99.7%; inhibition of growth at 0.25 µg/mL [22]: 99.3%; inhibition of growth at 0.125 µg/mL [23]: 99.8%; inhibition of growth at 0.125 µg/mL [24]: 99.5%; inhibition of growth at 0.0625 µg/mL [25]: 99.9%; inhibition of growth at 0.0625 µg/mL [26]: 99.3%; inhibition of growth at 0.0313 µg/mL [27]: 99.7%; inhibition of growth at 0.0313 µg/mL [28]: 98.9%; log(activity) [29]: 0.9
3 | COC(C(=O)OC(C)Cn1cnc2c1c(=O)n(C)c(=O)n2C)c1ccc2ccccc2c1 (configuration not stated) | 84.7 | 28.2 | 27.6 | 15 | 93.5 | 86.3 | 83.7 | 68.8 | 99.2 | 99 | 99 | 99 | 99 | 99 | 99 | 99.1 | 99.1 | 99 | 99.2 | 99.1 | inhibition of growth at 0.25 µg/mL [21]: 99%; inhibition of growth at 0.25 µg/mL [22]: 99.1%; inhibition of growth at 0.125 µg/mL [23]: 99.1%; inhibition of growth at 0.125 µg/mL [24]: 99%; inhibition of growth at 0.0625 µg/mL [25]: 99.1%; inhibition of growth at 0.0625 µg/mL [26]: 99.1%; inhibition of growth at 0.0313 µg/mL [27]: 99%; inhibition of growth at 0.0313 µg/mL [28]: 99.1%; log(activity) [29]: 0.4
